# Measurements of several laboratories.
# Target: Aurora kinase C (AURKC, Homo sapiens, UniProt Q9UQB9)
# Sequence (Q9UQB9 1-309, as in one of the studies): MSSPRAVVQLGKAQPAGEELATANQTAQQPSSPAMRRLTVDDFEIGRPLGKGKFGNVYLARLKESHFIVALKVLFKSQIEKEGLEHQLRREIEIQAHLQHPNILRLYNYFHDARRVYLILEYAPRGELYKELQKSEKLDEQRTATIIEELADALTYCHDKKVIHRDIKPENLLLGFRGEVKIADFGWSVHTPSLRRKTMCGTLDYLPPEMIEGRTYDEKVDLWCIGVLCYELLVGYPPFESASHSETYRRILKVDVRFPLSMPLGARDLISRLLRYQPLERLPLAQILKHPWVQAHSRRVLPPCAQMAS
Compound,effect on,action,technique,concentration,endpoint,value
CCC(=O)N[C@H]1CC[C@@H](C(=O)N(C)c2ccc(-c3nc4ccccc4o3)cc2)C1,cell-free assay,,competition with immobilised ligand,1 µM,remaining binding,100%
Cc1ccc(C(=O)NCc2ccsc2)cc1C#Cc1cn(C(C)C)c2ncnc(N)c12,enzyme activity,inhibitor,,1 µM,activity vs control,81%
Cc1ccc(C(=O)Nc2ccc(CN3CCN(C)CC3)c(C(F)(F)F)c2)cc1C#Cc1cnc2cccnn12,enzyme activity,,,23.5 nM,remaining activity,94%
Nc1ncnc2occ(-c3ccc(NC(=O)Nc4cc(C(F)(F)F)ccc4F)cc3)c12,cell-free assay,,,20 µM,remaining signal,2.7%
COc1cc2ncnc(Nc3ccc(Oc4ccccc4)c(C)c3C)c2cc1OC,enzyme activity,inhibitor,,1 µM,inhibition,5%
CC(C)(O)[C@H]1CC[C@H](Nc2ccc3ncc(-c4cccc(C(F)(F)F)c4)n3n2)CC1,enzyme activity,inhibitor,,1 µM,remaining activity,88.5%
CN(C)C(=O)Cn1cc(-c2nc([C@@](C)(c3ccc(-c4cnc(N)nc4)cc3)C3CC3)no2)cn1,cell-free assay,,competition with immobilised ligand,1 µM,remaining binding,100%
CC/C(=N\NC(=O)NCc1cccc(O)c1)c1ccc(O)c(C)c1O,enzyme activity,inhibitor,,0.1 µM,inhibition,2.5%
O=C(NCc1ncc(C(F)(F)F)cc1Cl)c1ccc2c(c1)C1(CCS(=O)(=O)CC1)[C@@H](C1CC1)N2S(=O)(=O)c1ccc(F)cc1,cell-free assay,,competition with immobilised ligand,1 µM,remaining binding,80%
CN1CC(Oc2cnc(C#N)cc2-c2ccn3nc(NC(=O)C4CC4)cc3c2)C1,enzyme activity,inhibitor,,1 µM,inhibition,3%
O=c1cc(-c2cccc3c2Sc2ccccc2S3)oc(N2CCOCC2)c1,enzyme activity,inhibitor,,0.5 µM,remaining activity,84.9%
Cc1cc(NC(=O)c2cccc3cc(-c4cccc5[nH]nc(N)c45)ccc23)ccc1F,enzyme activity,inhibitor,,0.1 µM,activity vs control,83%
N#CCCc1ccc2c(c1)-c1[nH]c3ccc([N+](=O)[O-])cc3c1CC(=O)N2,cell-free assay,,,0.5 µM,remaining signal,83.6%
O=C(O)[C@H]1[C@H](Cn2nnc3ccccc3c2=O)CC[C@@H]1C(=O)c1ccc(OCCC2CCOCC2)cc1,cell-free assay,,competition with immobilised ligand,1 µM,remaining binding,79%
CC(C)(C)c1nc2c(s1)c1nc(N)ncc1c1ccc(NS(=O)(=O)c3c(F)cccc3F)c(F)c12,enzyme activity,inhibitor,radiometric,1 µM,remaining activity,104%
CC(=O)N1CCC(c2ccc(C(=O)NC3=NCCN3)cc2C(F)(F)F)CC1,cell-free assay,,competition with immobilised ligand,1 µM,remaining binding,100%
CNC(=O)c1cc(Oc2ccc(NC(=O)Nc3ccc(Cl)c(C(F)(F)F)c3)cc2)ccn1,cell-free assay,,,0.5 µM,remaining signal,106%
CCCCN(CCCC)C(=O)CN1C[C@H](c2cc(OC)c3c(c2)OCO3)[C@@H](C(=O)O)[C@@H]1CC(C)(C)CCC,cell-free assay,,competition with immobilised ligand,1 µM,remaining binding,100%
O=C1NC(=O)c2cc(Nc3ccc(F)cc3)c(Nc3ccc(F)cc3)cc21,cell-free assay,,,0.5 µM,remaining signal,90.8%
O=C(Nc1cnn(-c2csc(C(=O)NC3COC3)c2)c1)Nc1c(F)cccc1Cl,enzyme activity,inhibitor,,5 µM,remaining activity,58.5%
